# Screening data as filed in PubChem BioAssay.
# M4 ag = human M4 muscarinic receptor agonists, primary screen, CHO-K1 cells, Fluo-8 calcium fluorescence; actives 0.14% (n = 360,000); Muscarinic acetylcholine receptor M4 (Homo sapiens), P08173; activation, % at 3 µM; CHO-K1 hM4/Gqi5; vehicle 0%, full acetylcholine response 100%; AID 624127, 2012;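 active means activation above the run mean over all test wells plus 3 SD, cut at about 32% in these data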;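 further: peak over basal fluorescence ratio per well then scaled between controls; 0% = DMSO wells and 100% = acetylcholine at EC100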
# Target sequence (P08173 whole entry, looked up): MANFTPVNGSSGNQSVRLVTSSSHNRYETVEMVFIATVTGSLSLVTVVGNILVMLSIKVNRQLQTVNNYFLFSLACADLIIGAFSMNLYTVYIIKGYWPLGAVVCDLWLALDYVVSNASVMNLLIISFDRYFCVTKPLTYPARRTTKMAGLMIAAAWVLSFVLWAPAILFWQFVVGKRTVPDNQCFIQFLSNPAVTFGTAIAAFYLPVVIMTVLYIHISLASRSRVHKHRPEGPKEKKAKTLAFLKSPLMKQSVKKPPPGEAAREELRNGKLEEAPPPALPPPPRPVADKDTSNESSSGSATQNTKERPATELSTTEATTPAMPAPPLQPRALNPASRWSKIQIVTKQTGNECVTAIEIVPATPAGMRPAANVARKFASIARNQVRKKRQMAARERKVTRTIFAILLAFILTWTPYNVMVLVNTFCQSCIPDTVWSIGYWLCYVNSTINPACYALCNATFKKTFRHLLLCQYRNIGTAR
# CHRM5 agonist = human M5 muscarinic receptor agonists, primary screen, CHO-K1 cells, Fluo-8 calcium fluorescence | Muscarinic acetylcholine receptor M5 (Homo sapiens), P08912 | CHO-K1 hM5 cells; 0% DMSO wells, 100% maximal acetylcholine response | activation, % at 3 µM | actives 0.19% (n = 360,000);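 active means activation above the run's mean over test compounds plus 3 SD, cut at about 23% in these data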;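 further: signal is peak over basal fluorescence ratio across the kinetic read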
# M5 antag = human M5 muscarinic receptor antagonists, primary screen, CHO cells, Fluo-8 calcium fluorescence; Muscarinic acetylcholine receptor M5 (Homo sapiens), P08912; CHO-hM5 cells, ACh EC80; inhibition, % at 3 µM; actives 0.59% (n = 360,000); AID 624040, 2012;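 active means inhibition above a per-plate cutoff, the mean of that plate's test compounds plus 3 SD, cut at about 27% in these data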;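 further: 0% = acetylcholine EC80 with DMSO and 100% = DMSO without agonist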
# M4 PAM = human M4 muscarinic receptor positive allosteric modulators, primary screen, CHO-K1 cells, Fluo-8 calcium fluorescence. Muscarinic acetylcholine receptor M4 (Homo sapiens), P08173. CHO-K1 hM4/Gqi5, ACh EC20; 0% = ACh EC20, 100% = maximal ACh. activation, % at 3 µM. actives 0.4% (n = 360,000);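 active means activation above its plate's cutoff, the mean activation of sample wells plus 3 SD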
# CHRM4 antagonist = human M4 muscarinic receptor antagonists, primary screen, CHO cells, Fluo-8 calcium fluorescence. inhibition, % at 3 µM. CHO-hM4 cells, ACh EC80. actives 0.73% (n = 360,000);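 active means inhibition above its plate's cutoff, the mean inhibition of sample wells plus 3 SD, cut at about 27% in these data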;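 further: 0% = acetylcholine EC80 with DMSO and 100% = DMSO without agonist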
# M5 PAM = human M5 muscarinic receptor positive allosteric modulators, primary screen, CHO-K1 cells, Fluo-8 calcium fluorescence; Muscarinic acetylcholine receptor M5 (Homo sapiens), P08912; CHO-K1 hM5, ACh EC20 PAM; 0% = ACh EC20, 100% = ACh EC100; activation, % at 3 µM; actives 0.3% (n = 360,000);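 active means activation above the run cutoff, the mean activation of all test compounds plus 3 SD, cut at about 18% in these data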
#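 system = human M5 receptor in CHO-K1 cells | compound = one concentration, 3 µM final (nominal) | schedule = Post-acetylcholine fluorescence recording 140 s | signal = Fluo-8 calcium dye fluorescence, kinetic read | benchmarks = low control EC20 acetylcholine (0%), high control EC100 acetylcholine (100%) | repeats = singlicate, one well per test compound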
# * = called active by the depositor. Only some compounds are listed: those with a hit (about 1.8% of all), similar ones and a draw of the others.
SMILES,M4 ag,CHRM5 agonist,M5 antag,M4 PAM,CHRM4 antagonist,M5 PAM
Cn1nnnc1SCCNC(=O)C1CCC(=O)N(Cc2ccc(Cl)cc2)C1 (stereo not given),0,-1,-18,9,-8,19*
COc1ccc([C@H]2CC(=O)C=C(c3ccc(CNC(=O)OC(C)(C)C)cc3)C2)cc1,25,2,27,-14,28*,-39
CC(C)(C)c1nnc(N/N=C/c2cc(Br)ccc2O)n(N)c1=O,29,9,20,-31,34*,-22
CCC(=O)N[C@H]1C=C[C@H](CC(=O)OC)O[C@@H]1CO,0,2,-4,-1,8,6
O=C(CCCn1c(=O)[nH]c2ccsc2c1=O)N1CCCCC1,0,-6,2,9,-3,26*
CC(C)Cc1ccc(C(C)C(=O)Nc2cccnc2)cc1 (stereo not given),27,32*,15,-19,13,-15
CC1=C/C(=C\C=C(C#N)C#N)N(C)c2ccccc21,10,43*,17,-1,2,-13
COc1cc(-c2n[nH]c(=S)n2/N=C/c2cccn2C)cc(OC)c1OC,51*,50*,17,-39,7,-18
COc1cc(OC)c(OC)cc1CNC(=O)c1cccc(S(=O)(=O)N2CCc3ccccc3C2)c1,17,8,0,-3,-5,-16
CCCCCc1ccc(OCCC[n+]2ccccc2)c(CCCCC)c1,0,-21,32*,-48,32*,-30
CCn1cc(C(=O)NCc2ccco2)c(=O)c2ccc(C)nc21,1,-1,-10,19*,-22,13
CCCCn1c(N)c(N(CCC(C)C)C(=O)c2c(CC)noc2C)c(=O)[nH]c1=O,0,0,2,3,-7,-5
CCCCn1c(=NC(=O)c2ccco2)c(C(=O)OCC)cc2c(=O)n3ccccc3nc21,2,-8,-4,-4,-5,-10
CSc1ccc(S(=O)(=O)N(CC(=O)NN=C2CCN(C)CC2)c2ccc(C)cc2)cc1,2,5,-4,17,-8,23*
CCCCC(=O)N(C)c1c(CC)nc2c(OCC(=O)N3CCOCC3)cccn12,1,-2,7,2,-3,-1
NCCc1nnc(SCc2c(Cl)cccc2Cl)o1,2,-10,-11,7,-12,10
N=C1/C(=C/c2cccn2Cc2ccc(F)cc2)C(=O)N=C2SC=CN12,7,-5,6,-3,-9,-1
CCCNC(=O)c1cccc(COc2ccccc2OC)c1,2,-2,-1,-4,-5,-2
Cn1c(CCN2CCN(c3ccccn3)CC2)nc2cc(NC(=O)COc3ccc(Cl)cc3)ccc21,22,-5,27*,-14,21,-16
CCCCOc1ccc(Cc2c(O)nc(SC)[nH]c2=O)cc1,5,7,30*,18*,18,51*
CSCCC(NC(=O)c1ccc(Cl)c([N+](=O)[O-])c1)C(=O)N1CCN(C/C=C/c2ccccc2)CC1 (stereo not given),4,-6,6,-6,24,-3
CC12CCC(=O)C=C1CCC1C2CCC2(C)C1CC1C3C(=O)N(Cc4ccccc4)C(=O)C3CC(=O)C12 (stereo not given),1,-4,16,2,-5,-5
O=C(Nc1ccccc1)Nc1nnc([C@H]2C[C@H](O)[C@@H](CO)O2)s1,1,0,-3,-1,7,-2
CC(C)C1CC(CCN)(c2ccccc2)CCO1 (stereo not given),1,-12,7,-13,48*,2
O=C1NC[C@@H](c2ccccc2)OC(=O)[C@H](Cc2ccc(F)cc2)C/C=C\C[C@@H]1CC(=O)N(CCO)Cc1ccccc1,27,0,14,-13,27*,-29
SMILES,M4 ag,CHRM5 agonist,M5 antag,M4 PAM,CHRM4 antagonist,M5 PAM
Cc1cc(OCC(=O)NCCCn2ccnc2)c2c(C)c(C)c(=O)oc2c1,0,-4,-5,9,-15,9
CCN1/C(=C\C(=S)Nc2ccccc2)Sc2ccccc21,3,1,13,-4,3,-6
CC(=O)N1c2ccc(S(=O)(=O)N3CCC(C(=O)N4CCN(c5cc(Cl)ccc5C)CC4)CC3)cc2CC1C (stereo not given),21,5,28*,-18,36*,-17
Cc1csc(NC(=O)C2CCN(S(=O)(=O)c3ccc4c(c3)oc(=O)n4C)CC2)n1,7,2,0,1,-15,-4
O=C(CSc1nnc(Cc2ccccc2)o1)c1cc(F)ccc1F,0,-1,3,6,-6,21*
CCOc1ccc(-c2nc(CSCC(=O)N3CCN(c4cccc(OC)c4)CC3)c(C)o2)cc1,20,7,27*,-11,3,-20
CN1CCC(C(=O)C(=O)O)C1=O (stereo not given),1,8,-7,11,-5,8
Cc1ccc(Cl)cc1N1CCN(C(=O)CSc2nnc3n2C(C)(C)Cc2ccccc2-3)CC1,13,4,41*,-18,33*,-24
COc1cc(/C=C2/SC(=S)N(Cc3ccccc3)C2=O)ccc1OCC(=O)O,1,9,-12,1,-7,5
CCCCCCCN1C(N(C)C)=NC[C@@H]1Cc1ccccc1,3,-11,9,-14,32*,-2
CCCC(CCC(=O)NC1CCCCC1)C(=O)O (stereo not given),0,0,-4,4,2,-2
CCOC(=O)c1cc(-c2ccccc2)nn1CCC#N,0,2,3,4,-4,4
CC(=O)Nc1nc2cc3c(cc2s1)OCO3,2,38*,-1,7,-8,-18
O=C(NC(c1ccc(Cl)cc1)c1ccsc1)C1CCN(Cc2ccc(Oc3ccccc3)cc2)CC1 (stereo not given),6,1,11,-11,16,-6
Cc1c(C(=O)Nc2ccc3c(c2)OCCO3)oc2ccc(Br)cc12,1,-3,2,23*,-10,4
Cc1ccc(CC(=O)N2CCN(c3cccc(C(F)(F)F)c3)CC2)cc1,17,4,16,-12,28*,-17
C/C(=N\Nc1nc2ccccc2s1)c1cccs1,-1,-1,-4,0,-6,3
CCC(C)CN1C(=O)CN(S(C)(=O)=O)CC1(C)C(=O)NCc1ccccc1 (stereo not given),3,1,8,8,2,-4
